High-throughput results: PubChem, several laboratories
Most compounds without a hit are left out; they make up all but 3.9% or so of the library.
Gli-Sufu antag = Gli-Sufu pathway antagonists, primary screen, luciferase luminescence, Sufu-KO-LIGHT cells, uHTS; Sufu-KO-LIGHT fibroblasts, Gli luciferase reporter luminescence; inhibition, % at 5 µM; 340,000 compounds, 0.74% hits; AID 588413, 2011;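 active = inhibition above about 55%, limit read from the data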;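 note: 0% = DMSO-treated cells and 100% = wells with medium but no cells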
UPR XBP1 act = activators of adaptive XBP1 UPR arm, primary screen, cell-based, CHO-XBP1 luciferase reporter, luminescence, uHTS; 330,000 compounds, 0.33% hits; IRE1-XBP1 UPR activation; percent of tunicamycin response, DMSO as zero; activation, % at 20 µM;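 active = versus positive control, 20 µM dose yields 30% or more activation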;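 note: 100% = tunicamycin at 10 µg/mL and 0% = DMSO only wells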
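incubation = overnight seeding at 37 °C, 6 h compound treatment at 37 °C | assay system = CHO-XBP1 cells stably carrying IRE1-XBP1-driven luciferase reporter | input = 1000 cells per well | detection = luciferase luminescence | dosing = single point, 20 µM final compound, 1% DMSO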
697 NFkB inh = inhibitors of PMA/ionomycin-induced NF-kB reporter, 697 cells, primary screen, B-cell NF-kB inhibitor project, cell-based, luminescence, uHTS. 697 B-cell NF-kB luciferase reporter, 16 h. inhibition, % at 4 µM. 330,000 compounds, 0.33% hits. AID 435022, 2010; in the data active = inhibition above about 35%
CHOP UPR activ = activators of apoptotic CHOP UPR arm, primary screen, cell-based, CHO-CHOP luciferase reporter, luminescence, uHTS | UPR activation; percent of tunicamycin response over DMSO baseline | activation, % at 10 µM | 330,000 compounds, 0.34% hits | AID 449763, 2010;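 active = at 10 µM dose, activation of 40% or more, normalized to positive control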;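 note: 100% = tunicamycin at 10 µg/mL and 0% = DMSO alone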
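Material: CHO-CHOP cells, stable luciferase reporter of PERK-eIF2a-CHOP signalling; quantity: 500 reporter cells seeded per well; buffer or medium: F12 medium containing 10% fetal bovine serum; compound: one dose, 10 µM in 0.5% DMSO; incubation: 6 h compound treatment, 37 °C; measured by: Steady-Glo luciferase luminescence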
Jurkat NFkB inh = inhibitors of induced NF-kB luciferase reporter, primary screen, TCR NF-kB activation inhibitor project, cell-based, luminescence, uHTS; Jurkat, PMA/ionomycin-induced NF-kB luciferase reporter; inhibition, % at 4 µM; 330,000 compounds, 0.53% hits; AID 435003, 2010; in the data active = inhibition above about 50%
CHOP inhibitor = inhibitors of CHOP promoter induction, primary screen, cell-based, unfolded protein response, luciferase reporter; CHO-K1 CHOP-promoter luciferase, tunicamycin-induced, 15-18 h; inhibition, % at 10 µM; 220,000 compounds, 3.8% hits; AID 2732, 2010;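 active = compounds that reduced the stress-induced luciferase reporter signal by more than about 70% of percent inhibition, limit read from the data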;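 note: 0% = tunicamycin plus vehicle and 100% = wells without tunicamycin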
CHOP UPR conf = activators of apoptotic CHOP UPR arm, confirmation, cell-based, CHO-CHOP luciferase reporter, single concentration | shares compounds with CHOP UPR activ | CHO-CHOP cells, CHOP-luciferase reporter luminescence; percent of tunicamycin response, DMSO as zero | activation, % at 10 µM | 1,000 compounds, 64% hits | AID 463112, 2010; in the data active = activation above about 33%;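 note: 0% = DMSO wells and 100% = tunicamycin 10 µg/mL wells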
The depositor's hits bear a star.

What do the screens show for `O=c1oc2ccccc2cc1-c1nc2c(s1)CCc1ccccc1-2`?
Gli-Sufu antag: 4; UPR XBP1 act: -1; 697 NFkB inh: -9; CHOP UPR activ: 0; Jurkat NFkB inh: -5; CHOP inhibitor: 3

Results for C=CCN=c1scc(-c2ccco2)n1/N=C/c1ccc(O)c(O)c1O ?
Gli-Sufu antag: -4; UPR XBP1 act: 3; 697 NFkB inh: -88; CHOP UPR activ: 161*; Jurkat NFkB inh: -37; CHOP inhibitor: -81; CHOP UPR conf: 64*

Results for O=C(/C=C/Nc1ccccc1O)c1ccco1 ?
Gli-Sufu antag: -1; UPR XBP1 act: 1; 697 NFkB inh: -27; CHOP UPR activ: 5; Jurkat NFkB inh: -70; CHOP inhibitor: 7

How did O=C(Cc1ccc(F)cc1)NC1CCSC1=O (stereo not drawn) do in these assays?
Gli-Sufu antag: 0; UPR XBP1 act: 2; 697 NFkB inh: 1; CHOP UPR activ: 41*; Jurkat NFkB inh: -4; CHOP inhibitor: 10; CHOP UPR conf: -2

Results for O=C(Nc1ccc2oc(-c3ccc4ccccc4c3)nc2c1)c1ccc2c(c1)OCCO2 ?
Gli-Sufu antag: -57; UPR XBP1 act: 200*; 697 NFkB inh: -187; CHOP UPR activ: 40*; Jurkat NFkB inh: -51; CHOP inhibitor: 9; CHOP UPR conf: 105*

What do the screens show for `COc1nc(N)nc(NC(=O)c2cccs2)c1N=O`?
Gli-Sufu antag: 5; UPR XBP1 act: -1; 697 NFkB inh: -40; CHOP UPR activ: 70*; Jurkat NFkB inh: -6; CHOP UPR conf: 62*

How did COc1ccc(S(=O)(=O)N2CCc3ccccc32)cc1C(=O)N(CC(C)C)C1CCS(=O)(=O)C1 (stereo not drawn) do in these assays?
Gli-Sufu antag: 2; UPR XBP1 act: 0; 697 NFkB inh: -3; CHOP UPR activ: -1; Jurkat NFkB inh: -2

What do the screens show for `C=CCNc1nnc(SCC(=O)N2CCC(C(N)=O)CC2)s1`?
Gli-Sufu antag: -4; UPR XBP1 act: 0; 697 NFkB inh: -11; CHOP UPR activ: 0; Jurkat NFkB inh: -13

How did CCOc1ccc(C(=O)Nc2ccc(C(=O)N3CCOCC3)cc2)c(OCC)c1 do in these assays?
Gli-Sufu antag: 14; UPR XBP1 act: 2; 697 NFkB inh: -35; CHOP UPR activ: 1; Jurkat NFkB inh: 2

What do the screens show for `Oc1c(CN2CCCCC2)cc(Br)c2cccnc12`?
Gli-Sufu antag: 27; UPR XBP1 act: 26; 697 NFkB inh: 2; CHOP UPR activ: 88*; Jurkat NFkB inh: 26; CHOP UPR conf: 125*

What do the screens show for `COc1ccc(C(=O)CCS(=O)(=O)c2ccc(F)cc2)cc1OC`?
UPR XBP1 act: -9; 697 NFkB inh: -4; CHOP UPR activ: 44*; Jurkat NFkB inh: -11; CHOP UPR conf: 11

What do the screens show for `COc1cc(OC)cc(C(=O)NC(=S)Nc2cc3oc4ccccc4c3cc2OC)c1`?
Gli-Sufu antag: 4; UPR XBP1 act: 15; 697 NFkB inh: -28; CHOP UPR activ: 101*; Jurkat NFkB inh: -11; CHOP inhibitor: 53; CHOP UPR conf: 74*

What do the screens show for `CCCCCc1ccc(-c2ccc(/C=C/C(=O)O)cc2)nc1`?
Gli-Sufu antag: -3; UPR XBP1 act: 2; 697 NFkB inh: -85; CHOP UPR activ: 2; Jurkat NFkB inh: -6; CHOP inhibitor: 31

What do the screens show for `Cc1cc(S(=O)(=O)N2CCN=C2c2ccccc2)ccc1F`?
Gli-Sufu antag: 0; UPR XBP1 act: -2; 697 NFkB inh: -26; CHOP UPR activ: -2; Jurkat NFkB inh: 8; CHOP inhibitor: 9

What do the screens show for `CC1CCCC(NC(=O)NC(=O)COC(=O)C2=NN(c3ccccc3)C(=O)CC2)C1C` (stereo not drawn)?
Gli-Sufu antag: 12; UPR XBP1 act: 0; 697 NFkB inh: 8; CHOP UPR activ: -1; Jurkat NFkB inh: 3

Results for CC(=O)Nc1ccc(NC(=O)COC(=O)c2ccc(S(=O)(=O)N(C)c3ccccc3)cc2)cc1 ?
Gli-Sufu antag: 4

What do the screens show for `CN(C)C(=S)N=Nc1[nH]c2ccccc2c1O`?
Gli-Sufu antag: -10; UPR XBP1 act: 7; 697 NFkB inh: -61; CHOP UPR activ: 466*; Jurkat NFkB inh: -54; CHOP inhibitor: -127; CHOP UPR conf: 341*

How did O=C(CNS(=O)(=O)c1ccc(Cl)cc1)N1CCN(c2ccc(F)cc2)CC1 do in these assays?
Gli-Sufu antag: 5; UPR XBP1 act: -2; 697 NFkB inh: -12; CHOP UPR activ: 2; Jurkat NFkB inh: -4

How did O=C(CN1CCN(S(=O)(=O)c2ccc(Br)cc2)CC1)c1ccc(O)c(O)c1 do in these assays?
UPR XBP1 act: 30; 697 NFkB inh: -16; CHOP UPR activ: 61*; Jurkat NFkB inh: 8; CHOP UPR conf: 7

What do the screens show for `CCN(CC(=O)Nc1c(F)cccc1F)C(=O)C1COc2ccccc2O1` (stereo not drawn)?
Gli-Sufu antag: -7; UPR XBP1 act: -3; 697 NFkB inh: 13; CHOP UPR activ: -3; Jurkat NFkB inh: -1

How did O=C(Nc1ccccc1)c1cccc(C(=O)Nc2ccccc2)n1 do in these assays?
Gli-Sufu antag: 32; UPR XBP1 act: -5; 697 NFkB inh: -12; CHOP UPR activ: 2; Jurkat NFkB inh: 17

How did CC1=CC(=O)C(C(C)C)=C/C1=N/OC(=O)c1cccc([N+](=O)[O-])c1 do in these assays?
Gli-Sufu antag: 4; UPR XBP1 act: -7; 697 NFkB inh: -1; CHOP UPR activ: 73*; Jurkat NFkB inh: -2; CHOP inhibitor: 49; CHOP UPR conf: 48*

What do the screens show for `COc1cc(C=C(C(C)=O)C(C)=O)ccc1O`?
Gli-Sufu antag: 5; UPR XBP1 act: -1; 697 NFkB inh: 24; CHOP UPR activ: 0; Jurkat NFkB inh: -10; CHOP inhibitor: 19

What do the screens show for `Cc1ccccc1S(=O)(=O)NC1OC(=O)C(Cl)=C1Cl` (stereo not drawn)?
Gli-Sufu antag: 12; UPR XBP1 act: 2; 697 NFkB inh: -4; CHOP UPR activ: 47*; Jurkat NFkB inh: 8; CHOP inhibitor: -23; CHOP UPR conf: 40*
